Source: paper PMC2731475 (Journal of the American Chemical Society, 2009)
Where two headings read alike, the source gives them in different places.

Columns and labels:
[1] = tested on: RNAs containing a 1×1 nucleotide CC internal loop; details: cited from earlier work
5′CUG/3′GUC = details: studies on 5′UTR of thymidylate synthetase mRNA; cited from earlier work
mice = details: cited from earlier work
DNA1 = assay: Fluorescence binding assay, DNA1; details: for Kd: DNA1, DNA hairpin with 5′AATT/3′TTAA
Method in brief: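 The DNA hairpin was titrated into 1 μM test compound in 8 mM sodium phosphate pH 7.0, 185 mM NaCl, 1 mM EDTA. After 5 min incubation, fluorescence was read at ex 360/40 and em 460/40. Fraction bound/[nucleic acid] was plotted against fraction bound to obtain binding constants.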

r(CUG)109 [2] = assay: Fluorescence binding assay, r
Method in brief: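 r(CUG)109, transcribed from BamHI-linearised plasmid and gel-purified, was annealed at 60 °C for 1 min in pH 7.0 phosphate/185 mM NaCl/EDTA buffer. It was titrated into test compound (1 μM; 5 μM for one monomeric ligand) and fluorescence read after 5 min. Data were fitted to a lattice-binding equation with N repeat units. Selectivity = Kd(herring sperm DNA)/Kd(r(CUG)109).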

r(CUG)109-MBNL1 complex = assay: r; type: biochemical
RNA8 = assay: Fluorescence binding assay, RNA8
Method in brief: (§1)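 RNA hairpins were annealed in 8 mM sodium phosphate pH 7.0, 185 mM NaCl, 1 mM EDTA at 60 °C for 1 min and slowly cooled. They were titrated into 1 μM test compound in the same buffer and read after 5 min as fluorescence (ex 360/40, em 460/40). Plots were fraction bound/[RNA] versus fraction bound, fitted to a large-ligand lattice-binding equation giving the microscopic dissociation constant.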

RNA6 = assay: Fluorescence binding assay, RNA6
Method in brief: as §1

RNA2 = assay: Fluorescence binding assay, RNA2; details: RNA2, single 5′CUG/3′GUC (DM1) motif
Method in brief: as §1

RNA4 = assay: Fluorescence binding assay, RNA4
Method in brief: as §1

RNA3 = assay: Fluorescence binding assay, RNA3
Method in brief: as §1

RNA9 = assay: Fluorescence binding assay, RNA9
Method in brief: as §1

RNA1 = assay: Fluorescence binding assay, RNA1
Method in brief: as §1

RNA7 = assay: Fluorescence binding assay, RNA7
Method in brief: as §1

herring sperm DNA = assay: Fluorescence binding assay, herring sperm DNA
Method in brief: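 Herring sperm DNA was annealed at 90 °C for 3 min in 8 mM sodium phosphate pH 7.0, 185 mM NaCl, 1 mM EDTA and slowly cooled. It was titrated into 1 μM test compound, and fluorescence (ex 360/40, em 460/40) was read after 5 min. Fraction bound/[DNA] versus fraction bound was fitted to a straight line for Kd.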

RNA11-MBNL1 complex = assay: MBNL1-RNA11; type: biochemical
RNA10 = assay: Fluorescence binding assay, RNA10
RNA12-MBNL1 complex = assay: MBNL1-RNA12; type: biochemical
RNA5 = assay: Fluorescence binding assay, RNA5
Method in brief: as §1

RNA12 [3] = assay: Binding of MBNL1 to RNA12; details: MBNL1, RNA12 versus RNA11
RNA17 = assay: Binding of MBNL1 to RNA17
RNA14 [4] = details: MBNL1 binding to RNA14, gel retardation; cited from earlier work
RNA15 = details: MBNL1 binding to RNA15, gel retardation; cited from earlier work
RNA13 [5] = assay: Binding of MBNL1 to RNA13; details: MBNL1, RNA13 versus RNA11
RNA14 [6] = assay: Binding of MBNL1 to RNA14
RNA16 [7] = details: MBNL1 binding to RNA16, gel retardation; cited from earlier work
r(CUG)109 [8] = details: MBNL1 binding to r(CUG)109; cited from earlier work
RNA12 [9] = details: MBNL1 binding to RNA12, gel retardation; cited from earlier work
RNA11 = details: MBNL1 binding to RNA11, gel retardation; cited from earlier work
RNA16 [10] = assay: Binding of MBNL1 to RNA16; details: MBNL1, RNA16 versus RNA11
RNA13 [11] = details: MBNL1 binding to RNA13, gel retardation; cited from earlier work

For `Cn1cc(NC(=O)c2cc(NC(=O)c3cc(NC=O)cn3C)cn2C)cc1C(=O)NCCC(=N)N` [distamycin], the “affinity for RNAs containing a 1×1 nucleotide CC internal loop” value [1] is given as “nanomolar affinities”.

In the case of `CN1CCN(c2ccc3[nH]c(-c4ccc5[nH]c(-c6ccc(O)cc6)nc5c4)nc3c2)CC1` [Compound 1, Hoechst 33258], the “affinity for 5′CUG/3′GUC” value (5′CUG/3′GUC) is listed as “nanomolar affinity”, the “tolerability and toxicity in mice” value (mice) is listed as “well tolerated by and non-toxic to mice” and the Kd (DNA1) is listed as 0.28 µM.

For `CN1CCN(c2ccc3nc(-c4ccc5nc(-c6cccc(OCCCC(=O)NCCCN=[N+]=[N-])c6)[nH]c5c4)[nH]c3c2)CC1` [Compound 2, meta-(N-(3-azidopropyl)-4-oxybutanamide)-Hoechst], the “specificity for r(CUG)109 versus herring sperm DNA” value (r(CUG)109 [2]) was 0.7 fold, the “Selectivity for r(CUG)109 over herring sperm DNA” value (r(CUG)109 [2]; Kd herring sperm DNA divided by Kd r(CUG)109) was 0.73 and the Kd (r(CUG)109 [2]; r(CUG)109 hairpin, 54 DM1 motifs) was 0.15 ± 0.025 µM. The IC50 (r(CUG)109-MBNL1 complex; 0.65 pmoles r(CUG)109 immobilized, 3.7 μM bulk yeast tRNA, 32 pmoles MBNL1) was 110 ± 20 µM, the “inhibition of the MBNL1-r(CUG)109 interaction” value (r(CUG)109-MBNL1 complex; in the presence of bulk yeast tRNA) was at least 95% and the Kd (RNA8; RNA8) was 0.52 ± 0.018 µM. The “Specificity to RNA2” value (RNA8; RNA8 versus RNA2) was 4.0, the Kd (RNA6; RNA6, 1×1 CC loop) was 0.29 ± 0.05 µM and the “Specificity to RNA2” value (RNA6; RNA6 versus RNA2) was 2.2. For the same molecule, the Kd (RNA2) was 0.13 ± 0.025 µM, the Kd (RNA4; RNA4, 1×1 UU loop with AU closing pairs) was 0.37 ± 0.107 µM and the “Specificity to RNA2” value (RNA4; RNA4 versus RNA2) was 2.8. The “weaker binding than to RNA2” value (RNA4; loop GC pairs (RNA2) changed to AU (RNA4)) was “Approximately 3 fold”, the “binds RNA2 more tightly than RNA3” value (RNA3; 5′CUG/3′GUC (RNA2) versus 5′CUC/3′GUG (RNA3)) was over 8 fold and the Kd (RNA3; RNA3, 5′CUC/3′GUG) was 1.05 ± 0.212 µM. For the same molecule, the “Specificity to RNA2” value (RNA3; RNA3 versus RNA2) was 8.0, the Kd (DNA1) was 0.25 ± 0.063 µM and the “Specificity to RNA2” value (DNA1; DNA1 versus RNA2) was 1.9. The “specific for RNA2 over DNA1” value (DNA1; RNA2 over DNA1) was about 2 fold, the Kd (RNA9; RNA9, 1×1 AA loop (SCA3 motif)) was 0.45 ± 0.1 µM and the “Specificity to RNA2” value (RNA9; RNA9 versus RNA2) was 3.5. For the same molecule, the Kd (RNA1; RNA1, fully paired hairpin cassette) was 1.7 ± 0.07 µM, the “Specificity to RNA2” value (RNA1; RNA1 versus RNA2) was 13.1 and the “binds RNA2 more tightly than RNA1” value (RNA1; RNA2 over RNA1) was 13 fold. The Kd (RNA7; RNA7, 1×1 CC loop) was about 1 µM, the “Specificity to RNA2” value (RNA7; RNA7 versus RNA2) was “∼7.7” and the Kd (herring sperm DNA) was 0.11 ± 0.019 µM. For the same molecule, the IC50 (RNA11-MBNL1 complex; RNA 11, Condition A: 7.5 pmoles of MBNL1 per well) was 30.2 ± 6.8 µM, the IC50 (RNA11-MBNL1 complex; RNA 11, Condition B: 2.0 pmoles of MBNL1 per well) was 38.1 ± 6.9 µM and the Kd (RNA10; RNA10, 1×1 AA loop) was 0.82 ± 0.16 µM. For the same molecule, the “Specificity to RNA2” value (RNA10; RNA10 versus RNA2) was 6.3, the IC50 (RNA12-MBNL1 complex; RNA 12, Condition A: 7.5 pmoles of MBNL1 per well) was 48.4 ± 9.9 µM and the IC50 (RNA12-MBNL1 complex; RNA 12, Condition B: 2.0 pmoles of MBNL1 per well) was 21.1 ± 0.5 µM. The Kd (RNA5; RNA5, 1×1 UU loop with GU closing pairs) was 0.81 ± 0.15 µM, the “Specificity to RNA2” value (RNA5; RNA5 versus RNA2) was 6.2 and the “weaker binding than to RNA2” value (RNA5; loop GC pairs (RNA2) changed to GU (RNA5)) was about 6 fold.

For `N=C(N)c1ccc(-c2cc3ccc(C(=N)N)cc3[nH]2)cc1` [DAPI, 2-(4-amidinophenyl)-1H-indole-6-carboxamidine], the “affinity for RNAs containing a 1×1 nucleotide CC internal loop” value [1] is given as “nanomolar affinities”.

B1: MBNL1: Muscleblind-like 1 protein, alternative splicing regulator that binds expanded rCUG repeats (protein, UniProt Q9NR56 1-388, looked up)
Muscleblind-like protein 1: MAVSVTPIRDTKWLTLEVCREFQRGTCSRPDTECKFAHPSKSCQVENGRVIACFDSLKGRCSRENCKYLHPPPHLKTQLEINGRNNLIQQKNMAMLAQQMQLANAMMPGAPLQPVPMFSVAPSLATNASAAAFNPYLGPVSPSLVPAEILPTAPMLVTGNPGVPVPAAAAAAAQKLMRTDRLEVCREYQRGNCNRGENDCRFAHPADSTMIDTNDNTVTVCMDYIKGRCSREKCKYFHPPAHLQAKIKAAQYQVNQAAAAQAAATAAAMTQSAVKSLKRPLEATFDLGIPQAVLPPLPKRPALEKTNGATAVFNTGIFQYQQALANMQLQQHTAFLPPVPMVHGATPATVSAATTSATSVPFAATATANQIPIISAEHLTSHKYVTQM
For B1, the “Specificity to DM1 RNA11” value (RNA12 [3]) was 2.5, the “weaker than the DM1-MBNL1 complex” value (RNA12 [3]) was 2.5 fold and the “Specificity to DM1 RNA11” value (RNA17; MBNL1, RNA17 versus RNA11) was over 4. For the same molecule, the Kd (RNA17; MBNL1 binding to fully paired RNA17) was over 1 µM, the Kd (RNA14 [4]) was 0.12 ± 0.04 µM and the Kd (RNA15) was over 2.5 µM. For the same molecule, the “Specificity to DM1 RNA11” value (RNA13 [5]) was 0.8, the “higher affinity than the DM1-MBNL1 complex” value (RNA14 [6]; MBNL1, DM2 RNA14) was 2 fold and the “Specificity to DM1 RNA11” value (RNA14 [6]; MBNL1, RNA14 versus RNA11) was 0.5. The Kd (RNA16 [7]) was 0.92 ± 0.15 µM, the Kd (r(CUG)109 [8]) was 0.3 ± 0.093 µM and the Kd (RNA12 [9]) was 0.63 ± 0.07 µM. The Kd (RNA11) was 0.25 ± 0.01 µM, the “Specificity to DM1 RNA11” value (RNA16 [10]) was 3.7 and the Kd (RNA13 [11]) was 0.2 ± 0.03 µM.
